ChEMBL document CHEMBL6114938, “Design, synthesis, and biological evaluation of pyrazole-ciprofloxacin hybrids as antibacterial and antibiofilm agents against Staphylococcus aureus” (RSC Med Chem, 2025)
Converted amounts (≈) assume the structure as drawn. The source made the active and inactive calls. No cut-off for these calls is given here.

Experiments:
[1] = test system: Staphylococcus aureus; test: Antibacterial activity against Staphylococcus aureus ATCC 29213 assessed as inhibition of bacterial growth incubated for 18 to 24 hrs by two-fold serial dilution method; type: functional; details: time 18-24 hrs
Method in brief: (§1)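 Broth microdilution in cation-adjusted Mueller Hinton broth with two-fold serial dilutions. Inoculum came from overnight cultures on Mueller Hinton agar, set to OD600 0.08-0.1 and diluted 100-fold, then added 1:1 to the compound wells. Plates were incubated at 37 °C for 18-24 h and read visually. MIC is the lowest concentration with no turbidity.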

[2] = test system: Pseudomonas aeruginosa; test: Antibacterial activity against Pseudomonas aeruginosa PAO1 ATCC 15692 assessed as inhibition of bacterial growth incubated for 18 to 24 hrs by two-fold serial dilution method; type: functional; details: time 18-24 hrs; method in brief: as §1
[3] = test system: Mycobacterium tuberculosis; test: Antimycobacterial activity against Mycobacterium tuberculosis H37Ra ATCC 25177 assessed as inhibition of bacterial growth incubated for 10 days by liquid broth microdilution method; type: functional; details: H37Ra ATCC 25177, 240 h, time 10 day
Method in brief: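 Log-phase H37Ra (OD₆₀₀ 0.4–0.6) was grown in 7H9 with D-pantothenic acid, amino acids, 0.2% glycerol, 0.05% Tween 80 and 10% ADS, then diluted to OD₆₀₀ 0.005 (1.0×10⁶ CFU/ml). Compounds were two-fold serially diluted in 7H9, and plates were incubated for 10 days at 37 °C in 5% CO₂. MIC was the lowest concentration without visible turbidity.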

[4] = test system: Staphylococcus aureus; test: Potency index, ratio of ciprofloxacin MIC to test compound MIC for antibacterial activity against Staphylococcus aureus ATCC 29213; type: functional
[5] = test system: Staphylococcus aureus; test: Antibacterial activity against one-step ciprofloxacin resistant mutant of Staphylococcus aureus ATCC 29213 assessed as inhibition of bacterial growth by liquid broth microdilution assay; type: functional
Method in brief: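 One-step ciprofloxacin-resistant mutants were raised by plating log-phase cells adjusted to 10¹⁰ CFU/ml on ciprofloxacin-containing Mueller-Hinton agar for 48 h at 37 °C, then passaging picked colonies on ciprofloxacin plates. Mutants with a more than eightfold rise in ciprofloxacin MIC were kept. MIC was read by broth microdilution: two-fold dilutions in cation-adjusted MHB, and inoculum of OD₆₀₀ 0.08–0.1 diluted hundredfold. Plates ran 18–24 h at 37 °C, and MIC was the lowest concentration with no visible turbidity.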

[6] = test system: Staphylococcus aureus; test: Antibiofilm activity against Staphylococcus aureus ATCC 29213 assessed as inhibition of biofilm formation incubated for 24 hrs by crystal violet staining based analysis; type: functional
Method in brief: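 Biofilm formation assay with inoculum at OD600 0.015 from overnight culture. Twelve two-fold dilutions (128 to 0.06 µg/ml) were made in MHB with 2% sucrose in flat-bottom polystyrene wells and incubated at 37 °C for 24 h. Wells were washed with PBS pH 7.4, fixed with methanol, stained with 0.1% crystal violet, eluted with 95% ethanol and read at A595. MBIC50 is the lowest concentration giving ≥50% inhibition versus untreated culture.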

[7] = Cytotoxicity against human HepG2 cells assessed as reduction in cell viability incubated for 48 hrs by MTT assay; type: toxicity, cell-based
Method in brief: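 MTT viability assay in HepG2 cells seeded at 1000-4000 per well and allowed to adhere overnight. Compounds were tested at 1000-0.78 µg/mL for 48 h in fresh medium. MTT 0.5 mg/mL was added for 4 h at 37 °C, formazan was dissolved in DMSO, and absorbance was read at 570 nm.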

[8] = test system: Staphylococcus aureus; test: Antibacterial activity against Staphylococcus aureus NCTC 4163 assessed as inhibition of bacterial growth incubated for 18 hrs by twofold microdilution method; type: functional
[9] = test system: Staphylococcus aureus; test: Antibacterial activity against Staphylococcus aureus ATCC 25923 assessed as inhibition of bacterial growth incubated for 18 hrs by twofold microdilution method; type: functional
[10] = test system: Staphylococcus aureus; test: Antibacterial activity against Staphylococcus aureus ATCC 6538 assessed as inhibition of bacterial growth incubated for 18 hrs by twofold microdilution method; type: functional
[11] = test system: Staphylococcus aureus; test: Antibacterial activity against Staphylococcus aureus ATCC 29213 assessed as inhibition of bacterial growth incubated for 18 hrs by twofold microdilution method; type: functional
[12] = test system: Escherichia coli; test: Antibacterial activity against Escherichia coli ATCC 25922 assessed as inhibition of bacterial growth incubated for 18 hrs by twofold microdilution method; type: functional
[13] = test system: Staphylococcus aureus; test: Antibacterial activity against methicillin-resistant Staphylococcus aureus assessed as inhibition of bacterial growth; type: functional
[14] = test system: Staphylococcus aureus; test: Bactericidal activity against Staphylococcus aureus ATCC 29213 assessed as bacterial killing at 8XMIC measured within 6 hrs by time-kill kinetics analysis; type: functional, organism-based
Method in brief: (§2)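 Time-kill: log-phase cultures at OD600 0.005 were exposed to 1×, 4× and 8× MIC at 37 °C. Viable counts (CFU/ml) were taken by plating 10-fold serial dilutions at 2, 4, 6, 8, 10 and 24 h. Curves plot log10 CFU/ml against time over 24 h.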

[15] = test system: Staphylococcus aureus; test: Bactericidal activity against Staphylococcus aureus ATCC 29213 assessed as log reduction in bacterial load at 4X to 8XMIC measured within 9 hrs by time-kill kinetics analysis; type: functional; method in brief: as §2

| SMILES | MIC [1] | MIC [2] | MIC [3] | Ratio [4] | MIC [5] | MBIC50 [6] | CC50 at 48 h [7] | also measured |
| --- | --- | --- | --- | --- | --- | --- | --- | --- |
| O=C(CN1CCN(c2cc3c(cc2F)c(=O)c(C(=O)O)cn3C2CC2)CC1)Nc1ccc(-n2ccc(-c3ccc(F)cc3)n2)cc1 | 0.125 µg/mL (≈ 0.2 µM) | 32 µg/mL (≈ 51.2 µM) | 1 µg/mL (≈ 1.6 µM) | 2 | 8 µg/mL (≈ 12.8 µM) | 2.7 µg/mL | > 1000 µg/mL |  |
| O=C(CN1CCN(c2cc3c(cc2F)c(=O)c(C(=O)O)cn3C2CC2)CC1)Nc1ccc(-n2ccc(-c3cccc(Cl)c3)n2)cc1 | 8 µg/mL (≈ 12.5 µM) | 64 µg/mL (≈ 99.8 µM) | 8 µg/mL (≈ 12.5 µM) |  |  |  |  |  |
| O=C(O)c1cn(C2CC2)c2cc(N3CCN(C(=O)CCl)CC3)c(F)cc2c1=O |  |  |  |  |  |  |  | MIC [8]: 0.1 µg/mL (≈ 0.245 µM); MIC [9]: 0.1 µg/mL (≈ 0.245 µM); MIC [10]: 0.1 µg/mL (≈ 0.245 µM); MIC [11]: 0.1 µg/mL (≈ 0.245 µM); MIC [12]: 0.1 µg/mL (≈ 0.245 µM) |
| COc1cc(OC)c(-c2cc(-c3cn(-c4ccccc4)nc3-c3ccccc3)[nH]c(=N)n2)cc1OC |  |  |  |  |  |  |  | MIC [13]: 521 µM (≈ 250 µg/mL) |
| O=C(CN1CCN(c2cc3c(cc2F)c(=O)c(C(=O)O)cn3C2CC2)CC1)Nc1ccc(-n2ccc(-c3cc4ccccc4o3)n2)cc1 | 1 µg/mL (≈ 1.55 µM) | 32 µg/mL (≈ 49.5 µM) | 2 µg/mL (≈ 3.09 µM) |  |  |  |  |  |
| O=C(CN1CCN(c2cc3c(cc2F)c(=O)c(C(=O)O)cn3C2CC2)CC1)Nc1ccc(-n2ccc(-c3ccccc3)n2)cc1 | 0.125 µg/mL (≈ 0.206 µM) | 8 µg/mL (≈ 13.2 µM) | 0.5 µg/mL (≈ 0.824 µM) | 2 | 0.5 µg/mL (≈ 0.824 µM) | 0.27 µg/mL | > 1000 µg/mL | Activity [14]: Active |
| COc1ccc(-c2ccn(-c3ccc(NC(=O)CN4CCN(c5cc6c(cc5F)c(=O)c(C(=O)O)cn6C5CC5)CC4)cc3)n2)cc1OC | 0.125 µg/mL (≈ 0.187 µM) | 128 µg/mL (≈ 192 µM) | 16 µg/mL (≈ 24 µM) | 2 | 0.25 µg/mL (≈ 0.375 µM) | 0.3 µg/mL | ≥ 592 µg/mL | Activity [15]: >=3 log10CFU/ml |
| O=C(O)c1cn(C2CC2)c2cc(N3CCNCC3)c(F)cc2c1=O [CIPROFLOXACIN] | 0.25 µg/mL (≈ 0.754 µM) | 0.06 µg/mL (≈ 0.181 µM) |  |  | 2 µg/mL (≈ 6.04 µM) | 1.06 µg/mL |  |  |
| Cc1ccc(-c2ccn(-c3ccc(NC(=O)CN4CCN(c5cc6c(cc5F)c(=O)c(C(=O)O)cn6C5CC5)CC4)cc3)n2)cc1 | 8 µg/mL (≈ 12.9 µM) | 128 µg/mL (≈ 206 µM) | 32 µg/mL (≈ 51.6 µM) |  |  |  |  |  |
| COc1cc(-c2ccn(-c3ccc(NC(=O)CN4CCN(c5cc6c(cc5F)c(=O)c(C(=O)O)cn6C5CC5)CC4)cc3)n2)cc(OC)c1OC | 0.125 µg/mL (≈ 0.179 µM) | 32 µg/mL (≈ 45.9 µM) | 0.5 µg/mL (≈ 0.718 µM) | 2 | 1 µg/mL (≈ 1.44 µM) | 0.52 µg/mL | > 1000 µg/mL |  |
| O=C(CN1CCN(c2cc3c(cc2F)c(=O)c(C(=O)O)cn3C2CC2)CC1)Nc1ccc(-n2ccc(-c3ccccc3Cl)n2)cc1 | 1 µg/mL (≈ 1.56 µM) | 16 µg/mL (≈ 25 µM) | 4 µg/mL (≈ 6.24 µM) |  |  |  |  |  |
| COc1cccc(-c2ccn(-c3ccc(NC(=O)CN4CCN(c5cc6c(cc5F)c(=O)c(C(=O)O)cn6C5CC5)CC4)cc3)n2)c1 | 1 µg/mL (≈ 1.57 µM) | 32 µg/mL (≈ 50.3 µM) | 4 µg/mL (≈ 6.28 µM) |  |  |  |  |  |
